Results reported in paper PMC4851236 (Nature, 2016).
“Also recorded” adds a separate entry of the source.

Columns and labels:
TR146 cells [1] = assay: Cell damage assay; assay type: cell-based, human; settings: for Damage of epithelial cells (LDH release) by peptide fragments: 70 µM, 24 h, individually or in combination; for Induction of damage (LDH release): Ece1-I-VIII at 70 µM (Fig. 2b)
Outline: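 Confluent TR146 cells serum-starved overnight, then exposed to test peptides for 24 h in serum-free DMEM. Culture supernatants assayed for lactate dehydrogenase activity with a colorimetric cytotoxicity kit. Activity quantified against a recombinant porcine LDH standard curve.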

TR146 cells [2] = assay: Cytokine determination in culture supernatants; assay type: cell-based, human; settings: for Induction of cytokines (G-CSF) by peptide fragments: 15 µM, 24 h, individually or in combination
TR146 cells [3] = assay: Western blotting of phospho-MKP1 and c-Fos induction; assay type: cell-based, human; settings: for Induction of p-MKP1 and c-Fos by peptide fragments: 15 µM, 2 h, individually or in combination; for Induction of p-MKP1 and c-Fos: serum-free DMEM, 2 h post-stimulation, Western blot, Ece1-I-VIII incubated at 1.5 – 70 µM (Fig. 2a: 1.5 µM)
Outline: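 Serum-starved TR146 cells treated for 2 h in serum-free DMEM, then lysed on ice for 30 min in modified RIPA buffer (pH 7.4) with protease and phosphatase inhibitors. 20 µg protein resolved on 12% SDS-PAGE and transferred to nitrocellulose. Blots probed for phospho-MKP1 and c-Fos (primary 1:1000, HRP secondary 1:10,000), detected by chemiluminescence. α-actin used as loading control.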

[4] = Impedance spectroscopy of tethered bilayer lipid membranes; settings: tBLMs, DOPC with or without cholesterol, 100 mM KCl, 5 mM HEPES, pH 7.0, room temperature
Outline: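 tBLMs (10% tethering, 90% spacer lipids) were formed by solvent exchange from 3 mM lipid in ethanol, then buffered in 100 mM KCl, 5 mM HEPES, pH 7.0. Membranes were rinsed three times with buffer. Conductance and capacitance were recorded for 20 min before test peptide was injected at various concentrations, all at room temperature. Concentration-dependent conductance changes were averaged.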

TR146 cells [5] = assay: Calcium flux; assay type: cell-based, human; settings: Fura-2, readings up to 3 h
Outline: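 Confluent TR146 monolayers loaded for 1 h at 37°C/5% CO2 with Fura-2 (2.5 mM stock in Pluronic F-127/DMSO) plus probenecid in HEPES-buffered saline (2 mM CaCl2, 10 mM glucose, pH 7.4). Dye then replaced by saline. Baseline read for 10 min at excitation 340 nm/emission 520 nm. Peptides added at different concentrations. Cytosolic calcium expressed as a fluorescence ratio.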

[6] = FRET intercalation into phospholipid liposomes; settings: phospholipid liposomes (DOPC with or without cholesterol), 100 mM KCl, 5 mM HEPES, pH 7.0
Outline: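 Probe-dilution FRET assay. Phospholipid liposomes carried 1% (mol/mol) each of donor NBD-PE and acceptor rhodamine-PE. Lipids were dried from chloroform, taken up in 100 mM KCl, 5 mM HEPES, pH 7.0, and tip-sonicated. They then went through three 30 min cycles of 60°C heating and 4°C cooling and were held at 4°C for at least 12 h. After test peptide addition, intercalation was read as the rise in the donor (531 nm) to acceptor (593 nm) intensity ratio.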

Planar lipid bilayers = settings: 5 mM HEPES, 100 mM KCl, pH 7.0, 37°C, Ece1-III62–93 0.125 µM (DOPC), Ece1-III62–92K 4 µM
Outline: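 Montal-Mueller planar bilayers were bathed in 5 mM HEPES, 100 mM KCl, pH 7.0 (specific conductivity 17.2 mS/cm) at 37°C. Test peptide was added and membrane current was recorded for permeabilization events up to rupture.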

[7] = Circular dichroism spectroscopy; assay type: physicochemical; settings: 15 µM peptide, 100 mM KCl, 5 mM HEPES, pH 7
Outline: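 Peptide at 15 µM in 100 mM KCl, 5 mM HEPES, pH 7.0, in a 1.0 mm quartz cuvette, run at 25°C and 40°C. Spectra are the average of four scans, collected at 1 nm intervals with 2 nm bandwidth.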

[8] = test system: multiple human epithelial cell types; assay: Direct lysis of epithelial cells; assay type: cell-based; settings: not shown
red blood cells = assay: Hemolysis of red blood cells; assay type: cell-based; settings: not shown
TR146 cells [9] = assay: Transcription factor; assay type: cell-based, human; settings: 3 h post-stimulation, sub-lytic concentrations
Outline: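 Serum-starved TR146 cells treated for 3 h in serum-free DMEM. Nuclear proteins recovered by differential lysis. 5 µg nuclear extract assayed for c-Fos DNA binding by plate-based transcription factor ELISA. Results expressed as fold-change in A450nm relative to resting cells.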

TR146 cells [10] = assay: Whole cell patch clamp; assay type: cell-based, human; settings: membrane potential −60 mV, room temperature
Outline: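 TR146 cells cultured 48 h and recorded at 10–30% confluence while superfused with modified Krebs solution (pH 7.4). Pipettes 5–7 MΩ, filled with potassium acetate/KCl/HEPES/EGTA solution (free Ca2+ 40 nM). Current-voltage curves from 1 s steps, −100 to +50 mV. Treatments added to superfusate at final concentration, with vehicle controls and an ionomycin positive control. Cells analysed counted per condition.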

| Substance | Damage of epithelial cells (LDH release) by peptide fragments (TR146 cells [1]) | Induction of cytokines (G-CSF) by peptide fragments (TR146 cells [2]) | Induction of p-MKP1 and c-Fos by peptide fragments (TR146 cells [3]) | Permeabilization of tethered lipid membranes (conductance) [4] | Induction of damage (LDH release) (TR146 cells [1]; 24 h post-stimulation) | Induction of G-CSF secretion (TR146 cells [2]; 24 h post-stimulation) | Calcium influx (intracellular calcium level) (TR146 cells [5]) | Induction of p-MKP1 and c-Fos (TR146 cells [3]) | Intercalation into lipid membranes (FRET) [6] | Lesions induced in planar lipid membranes (Planar lipid bilayers) | Secondary structure by circular dichroism [7] | further results |
| --- | --- | --- | --- | --- | --- | --- | --- | --- | --- | --- | --- | --- |
| Ece1-III62–85: N-terminal hydrophobic region of Ece1-III62–93 | Neither | Neither | Neither |  |  |  |  |  |  |  |  |  |
| Ece1-III62–93AA: Ece1-III62–93 with C-terminal KR motif substituted to AA |  |  |  | significantly reduced | significantly reduced | still induced | significantly reduced | still induced | did not affect membrane intercalation |  |  |  |
| Ece1-III86–93: C-terminal hydrophilic region of Ece1-III62–93 (KAFKGNKR; UniProt Q07730 86-93, looked up, fragment) | Neither | Neither | Neither |  |  |  |  |  |  |  |  |  |
| SIIGIIMGILGNIPQVIQIIMSIVKAFKGNK [Ece1-III62–92K] |  |  |  | induces | induces | induces | induces | induces | induces | heterogeneous and transient lesions leading to membrane rupture | α-helical | Induction of IL-1α secretion (TR146 cells [2]; 24 h post-stimulation): induces |
| SIIGIIMGILGNIPQVIQIIMSIVKAFKGNKR [Ece1-III62–93] |  |  |  | enhanced in the presence of cholesterol | induced |  | associated with calcium influx | induced | able to efficiently intercalate; also recorded: slightly enhanced intercalation for pure DOPC | heterogeneous and transient lesions leading finally to a rupture of the membrane | α-helical conformation | Direct lysis of multiple human epithelial cell types [8]: directly lyse multiple human epithelial cell types; Concentrations required to induce damage (LDH release) (TR146 cells [1]; 24 h post-stimulation): 70 µM; Concentrations required to induce damage-associated cytokine IL-1α (TR146 cells [2]; 24 h post-stimulation): 70 µM; Concentrations required to induce damage-associated cytokine IL-6 (TR146 cells [2]; 24 h post-stimulation): 70 µM; Concentrations sufficient to induce G-CSF (TR146 cells [2]; 24 h post-stimulation): 1.5 to 15 µM; Concentrations sufficient to induce GM-CSF (TR146 cells [2]; 24 h post-stimulation): 1.5 to 15 µM; Induction of cytokines (TR146 cells [2]; 24 h post-stimulation, peptides 1.5 – 70 µM): induced; Hemolysis of red blood cells (red blood cells): induce hemolysis of red blood cells; Concentrations sufficient to induce c-Fos DNA binding (TR146 cells [9]): 1.5 to 15 µM; Evoked current in epithelial cells (patch clamp) (TR146 cells [10]): causes an inward current |
